# Assay results reported in ChEMBL document CHEMBL3864121, “Development of ebsulfur analogues as potent antibacterials against methicillin-resistant Staphylococcus aureus” (Bioorg Med Chem, 2016).
# Columns and labels:
# Format in all cases: functional
# Staphylococcus aureus [1] = test: Antibacterial activity against methicillin-resistant Staphylococcus aureus 2 measured after overnight incubation by broth double-dilution method
# Method in brief: (§1)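 MIC by broth double-dilution in liquid Mueller-Hinton medium. Values are reported in µg/mL.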
# Staphylococcus aureus [2] = test: Antibacterial activity against methicillin-resistant Staphylococcus aureus USA100 measured after overnight incubation by broth double-dilution method; method in brief: as §1
# Staphylococcus aureus [3] = test: Antibacterial activity against methicillin-sensitive Staphylococcus aureus ATCC 29213 measured after overnight incubation by broth double-dilution method; method in brief: as §1
# Staphylococcus aureus [4] = test: Antibacterial activity against methicillin-resistant Staphylococcus aureus C16 measured after overnight incubation by broth double-dilution method; method in brief: as §1
# Staphylococcus aureus [5] = test: Antibacterial activity against methicillin-resistant Staphylococcus aureus C1 measured after overnight incubation by broth double-dilution method; method in brief: as §1
# Staphylococcus aureus [6] = test: Antibacterial activity against methicillin-resistant Staphylococcus aureus USA300 measured after overnight incubation by broth double-dilution method; method in brief: as §1
# Staphylococcus aureus [7] = test: Antibacterial activity against methicillin-resistant Staphylococcus aureus C19 measured after overnight incubation by broth double-dilution method; method in brief: as §1
# Staphylococcus aureus [8] = test: Antibacterial activity against methicillin-resistant Staphylococcus aureus S24 measured after overnight incubation by broth double-dilution method; method in brief: as §1
# Staphylococcus aureus [9] = test: Antibacterial activity against methicillin-resistant Staphylococcus aureus ATCC 33591 measured after overnight incubation by broth double-dilution method; method in brief: as §1
# Staphylococcus aureus [10] = test: Antibacterial activity against methicillin-resistant Staphylococcus aureus G14 measured after overnight incubation by broth double-dilution method; method in brief: as §1
# Staphylococcus aureus [11] = test: Antibacterial activity against methicillin-resistant Staphylococcus aureus NRS51 measured after overnight incubation by broth double-dilution method; method in brief: as §1
# Enterococcus = test: Antibacterial activity against Vancomycin-resistant Enterococcus measured after overnight incubation by broth double-dilution method; method in brief: as §1
# Staphylococcus aureus [12] = test: Antibacterial activity against methicillin-sensitive Staphylococcus aureus ATCC 6538 measured after overnight incubation by broth double-dilution method; method in brief: as §1
# Staphylococcus aureus [13] = test: Antibacterial activity against methicillin-resistant Staphylococcus aureus S17 measured after overnight incubation by broth double-dilution method; method in brief: as §1
# Staphylococcus aureus [14] = test: Antibacterial activity against methicillin-resistant Staphylococcus aureus G1 measured after overnight incubation by broth double-dilution method; method in brief: as §1
# Staphylococcus aureus [15] = test: Antibacterial activity against methicillin-resistant Staphylococcus aureus G6 measured after overnight incubation by broth double-dilution method; method in brief: as §1
# Staphylococcus aureus [16] = test: Antibacterial activity against methicillin-resistant Staphylococcus aureus S22 measured after overnight incubation by broth double-dilution method; method in brief: as §1
# Staphylococcus aureus [17] = test: Antibacterial activity against methicillin-resistant Staphylococcus aureus NRS77 measured after overnight incubation by broth double-dilution method; method in brief: as §1
# Staphylococcus aureus [18] = test: Antibacterial activity against methicillin-sensitive Staphylococcus aureus ATCC 25923 measured after overnight incubation by broth double-dilution method; method in brief: as §1
# [19] = tested on: Staphylococcus epidermidis; test: Antibacterial activity against Staphylococcus epidermidis ATCC 35984 measured after overnight incubation by broth double-dilution method; settings: RP62A
# Method in brief: (§2)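 MIC by broth double-dilution in Mueller-Hinton medium. Re-testing at the time-kill inoculum used 1×10^6 CFU/mL.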
# Staphylococcus aureus [20] = test: Antibacterial activity against methicillin-resistant Staphylococcus aureus USA600 measured after overnight incubation by broth double-dilution method; method in brief: as §1
# Staphylococcus aureus [21] = test: Antibacterial activity against methicillin-resistant Staphylococcus aureus USA200 measured after overnight incubation by broth double-dilution method; method in brief: as §1
# Staphylococcus aureus [22] = test: Antibacterial activity against methicillin-resistant Staphylococcus aureus C2 measured after overnight incubation by broth double-dilution method; method in brief: as §1
# Staphylococcus aureus [23] = test: Antibacterial activity against methicillin-resistant Staphylococcus aureus G12 measured after overnight incubation by broth double-dilution method; method in brief: as §1
# [24] = tested on: Mycolicibacterium smegmatis; test: Antibacterial activity against Mycobacterium smegmatis MC2-155 measured after overnight incubation by broth double-dilution method; settings: str. MC2 155; method in brief: as §1
# Staphylococcus aureus [25] = test: Antibacterial activity against methicillin-resistant Staphylococcus aureus BRS3 measured after overnight incubation by broth double-dilution method; method in brief: as §1
# Staphylococcus aureus [26] = test: Antibacterial activity against methicillin-resistant Staphylococcus aureus S14 measured after overnight incubation by broth double-dilution method; method in brief: as §1
# Enterococcus faecalis [27] = test: Antibacterial activity against Enterococcus faecalis ATCC 49533 measured after overnight incubation by broth double-dilution method; method in brief: as §2
# Staphylococcus aureus [28] = test: Antibacterial activity against methicillin-resistant Staphylococcus aureus 1 measured after overnight incubation by broth double-dilution method; method in brief: as §1
# Listeria monocytogenes = test: Antibacterial activity against Listeria monocytogenes ATCC 19115 measured after overnight incubation by broth double-dilution method; method in brief: as §2
# Enterococcus faecalis [29] = test: Antibacterial activity against Enterococcus faecalis ATCC 29212 measured after overnight incubation by broth double-dilution method; method in brief: as §2
# Staphylococcus aureus [30] = test: Antibacterial activity against methicillin-resistant Staphylococcus aureus NRS4 measured after overnight incubation by broth double-dilution method; method in brief: as §1
# Enterococcus faecium = test: Antibacterial activity against Enterococcus faecium BM4105-RF measured after overnight incubation by broth double-dilution method; method in brief: as §1
# Staphylococcus aureus [31] = test: Antibacterial activity against methicillin-resistant Staphylococcus aureus C7 measured after overnight incubation by broth double-dilution method; method in brief: as §1
# Staphylococcus aureus [32] = test: Antibacterial activity against methicillin-resistant Staphylococcus aureus C14 measured after overnight incubation by broth double-dilution method; method in brief: as §1
SMILES,MIC (Staphylococcus aureus [1]) [µg/mL],MIC (Staphylococcus aureus [3]) [µg/mL],MIC (Staphylococcus aureus [6]) [µg/mL],MIC (Staphylococcus aureus [8]) [µg/mL],MIC (Staphylococcus aureus [9]) [µg/mL],MIC (Staphylococcus aureus [10]) [µg/mL],MIC (Enterococcus) [µg/mL],MIC (Staphylococcus aureus [13]) [µg/mL],MIC (Staphylococcus aureus [16]) [µg/mL],MIC (Staphylococcus aureus [17]) [µg/mL],MIC (Staphylococcus aureus [18]) [µg/mL],MIC [19] [µg/mL],MIC (Staphylococcus aureus [21]) [µg/mL],MIC (Staphylococcus aureus [23]) [µg/mL],MIC [24] [µg/mL],MIC (Staphylococcus aureus [26]) [µg/mL],MIC (Enterococcus faecalis [27]) [µg/mL],MIC (Listeria monocytogenes) [µg/mL],MIC (Enterococcus faecium) [µg/mL],MIC (Staphylococcus aureus [31]) [µg/mL],further results
Cc1cc(C)cc(-n2sc3ccccc3c2=O)c1,7.8,3.9,7.8,7.8,1,3.9,3.9,3.9,3.9,7.8,7.8,3.9,7.8,7.8,3.9,≤ 0.25,15.6,7.8,15.6,3.9,MIC (Staphylococcus aureus [2]): 3.9 µg/mL; MIC (Staphylococcus aureus [4]): 7.8 µg/mL; MIC (Staphylococcus aureus [5]): 3.9 µg/mL; MIC (Staphylococcus aureus [7]): 7.8 µg/mL; MIC (Staphylococcus aureus [11]): 7.8 µg/mL; MIC (Staphylococcus aureus [12]): 7.8 µg/mL; MIC (Staphylococcus aureus [14]): 7.8 µg/mL; MIC (Staphylococcus aureus [15]): 7.8 µg/mL; MIC (Staphylococcus aureus [20]): 7.8 µg/mL; MIC (Staphylococcus aureus [22]): 3.9 µg/mL; MIC (Staphylococcus aureus [25]): 7.8 µg/mL; MIC (Staphylococcus aureus [28]): 7.8 µg/mL; MIC (Enterococcus faecalis [29]): 15.6 µg/mL; MIC (Staphylococcus aureus [30]): 7.8 µg/mL; MIC (Staphylococcus aureus [32]): 15.6 µg/mL
CC(C)CCn1sc2ccccc2c1=O,7.8,3.9,7.8,3.9,> 125,7.8,2,3.9,7.8,3.9,> 125,3.9,7.8,3.9,3.9,1,15.6,> 125,7.8,3.9,MIC (Staphylococcus aureus [2]): 7.8 µg/mL; MIC (Staphylococcus aureus [4]): 7.8 µg/mL; MIC (Staphylococcus aureus [5]): 3.9 µg/mL; MIC (Staphylococcus aureus [7]): 3.9 µg/mL; MIC (Staphylococcus aureus [11]): 7.8 µg/mL; MIC (Staphylococcus aureus [12]): 3.9 µg/mL; MIC (Staphylococcus aureus [14]): 2 µg/mL; MIC (Staphylococcus aureus [15]): 3.9 µg/mL; MIC (Staphylococcus aureus [20]): 7.8 µg/mL; MIC (Staphylococcus aureus [22]): 3.9 µg/mL; MIC (Staphylococcus aureus [25]): 3.9 µg/mL; MIC (Staphylococcus aureus [28]): 3.9 µg/mL; MIC (Enterococcus faecalis [29]): 7.8 µg/mL; MIC (Staphylococcus aureus [30]): 3.9 µg/mL; MIC (Staphylococcus aureus [32]): 3.9 µg/mL
C#Cc1ccc(-n2sc3ccccc3c2=O)cc1,2,1,3.9,2,1,3.9,2,3.9,2,3.9,3.9,2,3.9,3.9,3.9,0.5,< 125,3.9,7.8,2,MIC (Staphylococcus aureus [2]): 2 µg/mL; MIC (Staphylococcus aureus [5]): 2 µg/mL; MIC (Staphylococcus aureus [7]): 2 µg/mL; MIC (Staphylococcus aureus [11]): 3.9 µg/mL; MIC (Staphylococcus aureus [14]): 2 µg/mL; MIC (Staphylococcus aureus [22]): 2 µg/mL; MIC (Staphylococcus aureus [28]): 3.9 µg/mL
CC(C)(C)n1sc2ccccc2c1=O,15.6,15.6,15.6,15.6,3.9,15.6,3.9,15.6,15.6,15.6,15.6,15.6,15.6,15.6,3.9,2,125,3.9,7.8,15.6,MIC (Staphylococcus aureus [2]): 15.6 µg/mL; MIC (Staphylococcus aureus [4]): 15.6 µg/mL; MIC (Staphylococcus aureus [12]): 15.6 µg/mL; MIC (Staphylococcus aureus [15]): 15.6 µg/mL; MIC (Staphylococcus aureus [20]): 15.6 µg/mL; MIC (Staphylococcus aureus [25]): 15.6 µg/mL; MIC (Enterococcus faecalis [29]): 15.6 µg/mL; MIC (Staphylococcus aureus [30]): 15.6 µg/mL; MIC (Staphylococcus aureus [32]): 15.6 µg/mL
O=c1c2ccccc2sn1-c1ccc(Br)cc1,2,2,3.9,2,0.5,2,2,3.9,2,2,2,2,3.9,2,0.5,≤ 0.25,15.6,2,7.8,1,MIC (Staphylococcus aureus [4]): 3.9 µg/mL; MIC (Staphylococcus aureus [5]): 2 µg/mL; MIC (Staphylococcus aureus [7]): 2 µg/mL; MIC (Staphylococcus aureus [11]): 2 µg/mL; MIC (Staphylococcus aureus [12]): 2 µg/mL; MIC (Staphylococcus aureus [14]): 2 µg/mL; MIC (Staphylococcus aureus [15]): 3.9 µg/mL; MIC (Staphylococcus aureus [20]): 3.9 µg/mL; MIC (Staphylococcus aureus [22]): 2 µg/mL; MIC (Staphylococcus aureus [25]): 3.9 µg/mL; MIC (Staphylococcus aureus [28]): 3.9 µg/mL; MIC (Staphylococcus aureus [30]): 3.9 µg/mL; MIC (Staphylococcus aureus [32]): 3.9 µg/mL
